# Source: PubChem (Broad Institute)
# E-sel inducer: E-selectin induction in HUVECs, primary screen, imaging, HUVEC, immunofluorescence imaging, single point; normalized: neutral wells 0, TNF-alpha wells 100; activation, % at 7.58 µM; hit rate 0.37% among 260,000;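 active means mean E-selectin-positive cell signal at least 10% of the positive control, reached in at least 60% of replicates, without over 20% cell loss; inconclusive means no rule given, readout overlaps actives, possibly toxicity-flagged; inactive means the rest, including those meeting only one limit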
# Target sequence (P16581 whole entry, looked up): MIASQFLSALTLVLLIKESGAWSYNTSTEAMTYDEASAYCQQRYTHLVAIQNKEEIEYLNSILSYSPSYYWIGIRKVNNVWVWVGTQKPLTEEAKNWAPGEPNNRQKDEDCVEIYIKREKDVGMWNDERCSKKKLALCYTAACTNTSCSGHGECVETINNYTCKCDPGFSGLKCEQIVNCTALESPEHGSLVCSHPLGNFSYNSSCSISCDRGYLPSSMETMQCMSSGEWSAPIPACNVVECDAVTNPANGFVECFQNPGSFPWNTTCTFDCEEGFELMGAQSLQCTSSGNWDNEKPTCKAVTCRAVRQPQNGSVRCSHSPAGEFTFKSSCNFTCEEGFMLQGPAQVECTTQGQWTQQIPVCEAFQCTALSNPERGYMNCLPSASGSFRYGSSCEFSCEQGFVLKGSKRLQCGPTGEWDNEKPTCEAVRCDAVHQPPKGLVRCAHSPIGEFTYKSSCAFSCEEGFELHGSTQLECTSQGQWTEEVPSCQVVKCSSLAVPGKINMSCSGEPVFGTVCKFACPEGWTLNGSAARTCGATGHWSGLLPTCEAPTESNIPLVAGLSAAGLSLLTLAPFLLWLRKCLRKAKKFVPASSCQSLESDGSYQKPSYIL
#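 Test system: HUVEC; input: 3,000 HUVEC/well; measured by: immunofluorescence imaging; read-out: % PE-positive cells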
# DENV2 CPE rescue: inhibitors of DENV2 cytopathic effect, primary screen, cell-based, plate reader, single concentration; DENV2-infected cells, cytopathic effect rescue; CPE inhibition, % at 9.99 µM; hit rate 1.7% among 350,000; AID 651640, 2012; in the data active means CPE inhibition above about 20%, passing the limit was not always enough; inconclusive means no clear call, values can overlap the other calls; tested in BHK-21 cells;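 further: 0% = median of neutral control wells and 100% = median of positive control wells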
# miR-122 sensor: miR-122 Renilla sensor signal increase in Huh7, primary screen, miR-122 inhibitor project, cell-based, single point, plate reader. Huh7 miR-122 Renilla luciferase sensor, 48 h; neutral wells = 0, positive control = 100. activation (reporter increase), % at 12.5 µM. hit rate 0.3% among 340,000. AID 602342, 2012;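 active means mean replicate activation score at least 90 and every replicate individually at or above 90; inconclusive means only one of the two criteria met; inactive means neither criterion met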;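 further: higher luciferase means less miR-122 activity so hits act as miR-122 inhibitors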
# Cneo AK release: Cryptococcus neoformans cell lysis inducers, primary screen, AK release luminescence, single concentration | C. neoformans lysis, adenylate kinase release luminescence, 4 h; normalised: neutral wells 0, clomiphene wells 100 | lysis activity, % at 15 µM | hit rate 0.2% among 360,000;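 active means mean lysis activity across replicates of at least 80%, whatever share of replicates individually reach that level; inactive means mean lysis activity below 80%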
#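 Material: C. neoformans cells; Schedule: 4 h static compound exposure, 37 °C, read 1 h post-reagent; Measured by: adenylate kinase release luminescence; Read-out: signal increase indicating cell lysis; Controls: Clomiphene as positive lysis control.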
# rRNA inh HTS: reduced GFP signal of wild-type E. coli, primary screen, bacterial rRNA inhibitor project, GFP/RFP fluorescence, OD600, single point. E. coli WT GFP vs humanized-ribosome RFP mutants, 24 h; active compounds read low; DMSO median 0, no signal -100. GFP signal change (wild-type ribosome), % (test concentration not listed). hit rate 1.6% among 350,000;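 active means significant combined selectivity score with lowered wild-type GFP, culture density cut under 30%, mutant RFP and density less affected; inactive means any of these conditions unmet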
# An asterisk follows results filed as active; ? = inconclusive; . = no result shown; [ ] = remark or other dose. Only some compounds are listed: those with a hit (about 3.1% of all), similar ones and a draw of the others.
SMILES,E-sel inducer,DENV2 CPE rescue,miR-122 sensor,Cneo AK release,rRNA inh HTS
COCC(=O)N(C)C[C@H]1N[C@@](Cc2ccccc2)(C(=O)OC)[C@H]2C(=O)N(C)C(=O)[C@@H]12,-4.5,0.1,.,-2.0,16.9
O=C(Nc1ccc2c(c1)[C@@H]1C[C@H](CC(=O)N3CCCCC3)O[C@@H](CO)[C@@H]1O2)NC1CCCCC1,-0.1,32.2*,.,.,-1.2
CCCNC(=O)Nc1ccc2c(c1)OC[C@@H](C)N(S(C)(=O)=O)C[C@@H](C)[C@H](OC)CN(C)C2=O,0.3,43.3*,.,.,0.9
CCN(C[C@H]1[C@H](c2ccccc2)[C@H](CO)N1CC1CC1)C(=O)c1ccccn1,0.2,4.6,-14.3[16.7 µM],-5.2,0.5
C[C@@H]1CN([C@@H](C)CO)C(=O)c2cccc(NC(=O)C3CC3)c2O[C@H]1CN(C)CC1CCCCC1,0.0,-6.9,8.8[16.7 µM],0.4,-1.5
Cc1cccc(S(=O)(=O)NNC(=O)c2cc(-c3ccc(F)cc3)nc3ccccc23)c1,.,5.1,3.6,0.7,0.6
COC(=O)C[C@@H]1C[C@H]2c3cc(NC(=O)Nc4ccc(C(F)(F)F)cc4)ccc3O[C@H]2[C@@H](CO)O1,1.0,5.2,-1.4[16.7 µM],1.9,-9.7
O=C(NN=C1c2ccccc2-c2ccccc21)c1ccccc1,0.1,-2.0,14.0,41.1,-32.4*
C[C@H](CO)N1C[C@H](C)[C@@H](CN(C)Cc2ccccc2)Oc2ccc(NS(=O)(=O)c3cn(C)cn3)cc2C1=O,1.1,-8.9,-1.0[16.7 µM],-0.6,1.4
Cc1cc(NC(=O)c2ccc([N+](=O)[O-])cc2)n(CCC#N)n1,2.7,42.9*,0.3,3.1,6.7
CCCNC(=O)Nc1ccc2c(c1)OC[C@H](C)N(Cc1ccncc1)C[C@@H](C)[C@@H](OC)CN(C)C2=O,0.0,45.1*,.,-2.5,-6.1
C[C@@H]1CN([C@@H](C)CO)C(=O)c2cc(NS(=O)(=O)c3ccccc3)ccc2O[C@@H](C)CCCCO[C@@H]1CN(C)CC1CCCCC1,-0.1,54.7*,-10.1[16.7 µM],2.6,0.4
O=C(C[C@H]1CC[C@@H]2[C@H](COC[C@H](O)CN2C(=O)Nc2ccc3c(c2)OCO3)O1)N1CCN(c2ccccc2)CC1,0.0,9.6,10.8[16.7 µM],-0.4,-1.8
O=Cc1[nH]c2ccccc2c1N(C(=O)CCl)c1ccc([N+](=O)[O-])cc1,.,-13.6,-1.6,0.8,-55.5*
COc1ccc(CN(C)C[C@H]2Oc3ccc(NC(=O)c4ccncc4)cc3CC(=O)N([C@@H](C)CO)C[C@@H]2C)cc1,0.0,-0.9,-0.8[16.7 µM],0.2,0.2
Cc1ccc(S(=O)(=O)N2[C@@H]3CNC[C@H]2C3c2ccc(-c3ccc(C#N)cc3)cc2)cc1 (some centres undefined),-0.1,29.1*,.,.,-21.4
C#CCOCCOCCOCCNc1nc(N2CCN(C(=O)Cn3cc(CC(C)O)nn3)CC2)nc(N2CCN(C(=O)[C@H]([C@@H](C)O)n3cc(CCCCN)nn3)CC2)n1 (some centres undefined),-0.1,-8.8,2.4,1.2,4.1
CN1C(=O)c2cc(NC(=O)C3CCC3)ccc2OC[C@H]2O[C@H](CC(=O)NCCc3ccncc3)CC[C@H]21,0.1,?,.,.,1.8
Cc1ccc(O)c(CNCCNCc2cc(C)ccc2O)c1,-0.1,1.4,4.8,3.2,7.0
